Data: ChEMBL document CHEMBL1151801, “Synthesis of new indeno[1,2-e]pyrimido[4,5-b][1,4]diazepine-5,11-diones as potential antitumor agents” (2008)
Calls of active or inactive are those of the source.

Experiments:
K562 = experiment: Antitumor activity against human K562 cells after 48 hrs by SRB assay; assay type: functional; conditions: K562, 48 h
How it was run: (§1)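 NCI in vitro human tumor cell line screen. Cells were exposed continuously to compound for 48 h at five concentration levels (100, 10, 1.0, 0.1 and 0.01). Growth was estimated by sulforhodamine B protein staining. GI50 is the concentration giving a 50% reduction in net protein increase relative to control cells over the incubation.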

OVCAR-8 = experiment: Antitumor activity against human OVCAR8 cells after 48 hrs by SRB assay; assay type: functional; conditions: OVCAR-8, 48 h; how it was run: as §1
COLO 205 = experiment: Antitumor activity against human COLO205 cells after 48 hrs by SRB assay; assay type: functional; conditions: COLO 205, 48 h; how it was run: as §1
NCI-H226 = experiment: Antitumor activity against human NCI-H226 cells after 48 hrs by SRB assay; assay type: functional; conditions: NCI-H226, 48 h; how it was run: as §1
NCI-H522 = experiment: Antitumor activity against human NCI-H522 cells after 48 hrs by SRB assay; assay type: functional; conditions: NCI-H522, 48 h; how it was run: as §1
OVCAR-3 = experiment: Antitumor activity against human OVCAR-3 cells after 48 hrs by SRB assay; assay type: functional; conditions: OVCAR-3, 48 h; how it was run: as §1
SNB-75 = experiment: Antitumor activity against human SNB75 cells after 48 hrs by SRB assay; assay type: functional; conditions: SNB-75, 48 h; how it was run: as §1
SF-539 = experiment: Antitumor activity against human SF539 cells after 48 hrs by SRB assay; assay type: functional; conditions: SF-539, 48 h; how it was run: as §1
SK-OV-3 = experiment: Antitumor activity against human SKOV3 cells after 48 hrs by SRB assay; assay type: functional; conditions: SK-OV-3, 48 h; how it was run: as §1
786-0 = experiment: Antitumor activity against human 786-0 cells after 48 hrs by SRB assay; assay type: functional; conditions: 786-0, 48 h; how it was run: as §1
HL-60(TB) = experiment: Antitumor activity against human HL-60(TB) cells after 48 hrs by SRB assay; assay type: functional; conditions: HL-60, 48 h; how it was run: as §1
[1] = Antitumor activity against human […] cells after 48 hrs by SRB assay; assay type: functional; how it was run: as §1
DU-145 = experiment: Antitumor activity against human DU145 cells after 48 hrs by SRB assay; assay type: functional; conditions: DU-145, 48 h; how it was run: as §1
CCRF-CEM = experiment: Antitumor activity against human CCRF-CEM cells after 48 hrs by SRB assay; assay type: functional; how it was run: as §1
ACHN = experiment: Antitumor activity against human ACHN cells after 48 hrs by SRB assay; assay type: functional; how it was run: as §1
HOP-92 = experiment: Antitumor activity against human HOP92 cells after 48 hrs by SRB assay; assay type: functional; conditions: HOP-92, 48 h; how it was run: as §1
IGROV-1 = experiment: Antitumor activity against human IGROV1 cells after 48 hrs by SRB assay; assay type: functional; conditions: IGROV-1, 48 h; how it was run: as §1
EKVX = experiment: Antitumor activity against human EKVX cells after 48 hrs by SRB assay; assay type: functional; how it was run: as §1
NCI-H23 = experiment: Antitumor activity against human NCI-H23 cells after 48 hrs by SRB assay; assay type: functional; conditions: NCI-H23, 48 h; how it was run: as §1
SF-268 = experiment: Antitumor activity against human SF268 cells after 48 hrs by SRB assay; assay type: functional; conditions: SF-268, 48 h; how it was run: as §1
HOP-62 = experiment: Antitumor activity against human HOP62 cells after 48 hrs by SRB assay; assay type: functional; conditions: HOP-62, 48 h; how it was run: as §1
A498 = experiment: Antitumor activity against human A498 cells after 48 hrs by SRB assay; assay type: functional; conditions: A498, 48 h; how it was run: as §1
[2] = Antitumor activity against human Hs 578T cells after 48 hrs by SRB assay; assay type: functional; how it was run: as §1
HCC 2998 = experiment: Antitumor activity against human HCC2998 cells after 48 hrs by SRB assay; assay type: functional; conditions: HCC 2998, 48 h; how it was run: as §1
NCI60 = experiment: Antitumor activity against human NCI60 cells at 1 uM; assay type: functional, cell-based
SW-620 = experiment: Antitumor activity against human SW620 cells after 48 hrs by SRB assay; assay type: functional; conditions: SW-620, 48 h
How it was run: (§2)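 NCI in vitro human tumor cell line screen. Continuous 48 h drug exposure at five concentrations (100, 10, 1.0, 0.1 and 0.01 µM). Cell growth estimated by sulforhodamine B protein staining. GI50 defined as the concentration giving 50% reduction in net protein increase versus control cells over the incubation.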

MDA-MB-231 = experiment: Antitumor activity against human MDA-MB-231 cells after 48 hrs by SRB assay; assay type: functional; conditions: MDA-MB-231, 48 h; how it was run: as §1
SR = experiment: Antitumor activity against human SR cells after 48 hrs by SRB assay; assay type: functional; how it was run: as §1
HT-29 = experiment: Antitumor activity against human HT-29 cells after 48 hrs by SRB assay; assay type: functional; conditions: HT-29, 48 h; how it was run: as §1
HCT-15 = experiment: Antitumor activity against human HCT15 cells after 48 hrs by SRB assay; assay type: functional; conditions: HCT-15, 48 h; how it was run: as §1
U-251 = experiment: Antitumor activity against human U251 cells after 48 hrs by SRB assay; assay type: functional; conditions: U-251, 48 h; how it was run: as §2
HCT-116 = experiment: Antitumor activity against human HCT116 cells after 48 hrs by SRB assay; assay type: functional; conditions: HCT-116, 48 h; how it was run: as §1
NCI-H322M = experiment: Antitumor activity against human NCI-H322M cells after 48 hrs by SRB assay; assay type: functional; how it was run: as §1
T47D = experiment: Antitumor activity against human T47D cells after 48 hrs by SRB assay; assay type: functional; how it was run: as §2
OVCAR-4 = experiment: Antitumor activity against human OVCAR4 cells after 48 hrs by SRB assay; assay type: functional; conditions: OVCAR-4, 48 h; how it was run: as §1
CAKI-1 = experiment: Antitumor activity against human Caki1 cells after 48 hrs by SRB assay; assay type: functional; conditions: CAKI-1, 48 h; how it was run: as §1
UO-31 = experiment: Antitumor activity against human UO31 cells after 48 hrs by SRB assay; assay type: functional; conditions: UO-31, 48 h; how it was run: as §2
KM12 = experiment: Antitumor activity against human KM12 cells after 48 hrs by SRB assay; assay type: functional; conditions: KM12, 48 h; how it was run: as §1
[3] = read-out: LC50 (the source's name)

## CSc1nc2c(c(=O)[nH]1)NC1=C(C(=O)c3ccccc31)C(c1ccc(F)cc1)N2 (stereo not given)
K562
  GI50: 4.05 µM
  LC50: > 100 µM
OVCAR-8
  GI50: 13.1 µM
  LC50 (concentration causing 50% net cell kill): 95.2 µM
COLO 205
  GI50: 13 µM
COLO 205; [3]
  CC50: > 100 µM
NCI-H226
  GI50: 15.3 µM
  LC50: > 100 µM
NCI-H522
  GI50: 3.17 µM
NCI-H522; [3]
  CC50: > 100 µM
OVCAR-3
  GI50: 3.38 µM
OVCAR-3; [3]
  CC50: 61.8 µM
SNB-75
  GI50: 1.46 µM
  LC50: > 100 µM
SF-539
  GI50: 8.9 µM
  LC50 (concentration killing 50% of cells): 92 µM
SK-OV-3
  GI50: 14.1 µM
  LC50 (concentration killing 50% of cells): > 100 µM
786-0
  GI50: 12.4 µM
786-0; [3]
  CC50: 60.4 µM
HL-60(TB)
  GI50: 6.54 µM
  LC50: > 100 µM
[1]
  GI50: 4.2 µM
  LC50: > 100 µM
DU-145
  GI50: 16.2 µM
DU-145; [3]
  CC50: > 100 µM
CCRF-CEM
  GI50: 8.16 µM
CCRF-CEM; [3]
  CC50: > 100 µM
ACHN
  GI50: 11.6 µM
ACHN; [3]
  CC50: > 100 µM
HOP-92
  GI50: 9.52 µM
  LC50: > 100 µM
IGROV-1
  GI50: 11.3 µM
IGROV-1; [3]
  CC50: > 100 µM
EKVX
  GI50: 18.2 µM
EKVX; [3]
  CC50: > 100 µM
NCI-H23
  GI50: 13.5 µM
  LC50: > 100 µM
SF-268
  GI50: 12.7 µM
SF-268; [3]
  CC50: > 100 µM
HOP-62
  GI50: 11.9 µM
HOP-62; [3]
  CC50: 95.6 µM
A498
  GI50: 4.88 µM
  LC50: 57.7 µM
[2]
  GI50: 5.85 µM
[2]; [3]
  CC50: > 100 µM
HCC 2998
  GI50: 12.2 µM
HCC 2998; [3]
  CC50: 76.1 µM
NCI60
  Activity: Active
SW-620
  GI50: 4.48 µM
  LC50: > 100 µM
MDA-MB-231
  GI50: 12.6 µM
  LC50 (lethal concentration, 50% net cell kill): > 100 µM
SR
  GI50: 6.31 µM
  LC50 (concentration killing 50% of cells): > 100 µM
HT-29
  GI50: 3.36 µM
  LC50: 35.1 µM
HCT-15
  GI50: 4.57 µM
  LC50 (concentration killing 50% of starting cells): > 100 µM
U-251
  GI50: 5.43 µM
U-251; [3]
  CC50: 48.6 µM
HCT-116
  GI50: 7.23 µM
  LC50 (50% lethal concentration): 44.7 µM
NCI-H322M
  GI50: 13.9 µM
NCI-H322M; [3]
  CC50: > 100 µM
T47D
  GI50: 14.2 µM
T47D; [3]
  CC50: > 100 µM
OVCAR-4
  GI50: 15.4 µM
OVCAR-4; [3]
  CC50: > 100 µM
CAKI-1
  GI50: 3.3 µM
  LC50: > 100 µM
UO-31
  GI50: 16.3 µM
UO-31; [3]
  CC50: > 100 µM
KM12
  GI50: 3.77 µM
KM12; [3]
  CC50: 39.5 µM
